In the library only some 2.3% were active in any assay of this set; here they are far more common.
TRPC4 inh – inhibitors of mouse TRPC4 channel, primary screen, Fluo4 calcium, HEK293 TRPC4beta/mu-opioid cells | Short transient receptor potential channel 4 (Mus musculus), Q9QUQ5 | DAMGO-evoked Fluo4 calcium flux; hits give low values | B-score at 10 µM | 300,000 tested, 0.39% active;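 active = B-score over 3 SD under the library average, no early fluorescence shift, positive overall ratio signal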
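Assay system: Stable TRPC4beta/mu-opioid receptor HEK293 cells | Reagent: DAMGO in two steps, submaximal then maximal | Compound dosing: Single concentration per test compound | Signal: Fluo4 Ca2+ flux fluorescence | Evaluation: Per-well B score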
TRPC6 act – mouse TRPC6 channel activators, primary screen, cell-based, HEK293, membrane potential dye; Short transient receptor potential channel 6 (Mus musculus), Q61143; HEK293-TRPC6 membrane potential dye fluorescence; hits give high values; B-score at 10 µM; 310,000 tested, 0.13% active;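 active = B-score of the integrated fluorescence ratio above library mean plus 3 SD, and starting fluorescence ratio within library mean plus 5 SD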;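 also: higher score means more depolarization so channel activation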
Target sequence (Q61143 whole entry, looked up): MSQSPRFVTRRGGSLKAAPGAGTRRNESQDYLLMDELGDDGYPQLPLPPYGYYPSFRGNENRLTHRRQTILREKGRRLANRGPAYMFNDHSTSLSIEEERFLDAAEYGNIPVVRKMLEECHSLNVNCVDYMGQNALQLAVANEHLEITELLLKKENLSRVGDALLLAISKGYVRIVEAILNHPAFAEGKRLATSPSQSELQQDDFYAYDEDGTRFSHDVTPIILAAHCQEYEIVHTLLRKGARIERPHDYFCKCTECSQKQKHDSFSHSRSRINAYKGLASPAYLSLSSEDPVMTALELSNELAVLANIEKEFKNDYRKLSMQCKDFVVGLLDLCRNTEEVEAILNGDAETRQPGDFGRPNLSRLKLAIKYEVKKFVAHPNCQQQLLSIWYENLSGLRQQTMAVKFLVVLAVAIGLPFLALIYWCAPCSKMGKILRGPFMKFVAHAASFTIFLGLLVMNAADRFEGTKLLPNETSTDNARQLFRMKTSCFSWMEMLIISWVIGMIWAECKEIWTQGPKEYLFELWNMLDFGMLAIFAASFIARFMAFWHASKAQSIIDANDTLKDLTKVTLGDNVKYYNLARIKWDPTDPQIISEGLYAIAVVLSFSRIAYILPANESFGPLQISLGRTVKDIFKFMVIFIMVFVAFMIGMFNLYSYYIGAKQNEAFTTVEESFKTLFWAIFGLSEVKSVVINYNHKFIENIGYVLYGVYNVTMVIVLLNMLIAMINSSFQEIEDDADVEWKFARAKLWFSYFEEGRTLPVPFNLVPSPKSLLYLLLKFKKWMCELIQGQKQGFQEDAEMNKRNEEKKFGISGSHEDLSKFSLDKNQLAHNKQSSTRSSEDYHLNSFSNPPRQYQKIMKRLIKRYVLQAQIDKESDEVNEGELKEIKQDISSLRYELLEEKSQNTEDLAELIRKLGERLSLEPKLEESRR
TRPC4 act – activators of mouse TRPC4 channel, primary screen, Fluo4 calcium, HEK293 TRPC4beta/mu-opioid cells; Fluo4 calcium fluorescence; hits give high values; B-score at 10 µM; 310,000 tested, 0.49% active; AID 2237, 2010;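 active = B-score above 5 SD of library B-scores, and initial fluorescence ratio not above library mean plus 5 SD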;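 also: positive B-score marks a calcium rise read as TRPC4 activation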
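Assay system – TRPC4beta and mu-opioid receptor HEK293 stable cells · Measured by – Fluo4 fluorescence, kinetic · Schedule – dye loading 45 min room temperature, 110 s kinetic read · Read-out – B-scored integrated calcium fluorescence ratio · Controls – buffer and maximal DAMGO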
TRPC4 PAM – positive allosteric modulators of TRPC4, primary screen, cell-based, mouse TRPC4beta, HEK293 mu-opioid, Fluo-4 calcium; Short transient receptor potential channel 4 (Mus musculus), Q9QUQ5; DAMGO EC20, Fluo-4 Ca2+ flux; hits give high values; B-score at 10 µM; 310,000 tested, 0.42% active;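 active = B-score of calcium response area above 5 SD of library B-scores, with initial fluorescence ratio within 5 SD of library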
TRPC6 inh – mouse TRPC6 channel inhibitors, primary screen, cell-based, HEK293, membrane potential dye; ACh-evoked depolarization; hits give low values; B-score at 10 µM; Short transient receptor potential channel 6 (Mus musculus), Q61143; 310,000 tested, 1.1% active;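 active = B-score under library mean minus 3 SD, initial fluorescence not abnormally high, positive integrated signal ratio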;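 also: B-score derived from integrated fluorescence ratio over the kinetic read; more negative B-score means stronger inhibition of depolarization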
A number is an active result.

Screening O=C(c1cccc(S(=O)(=O)Nc2ccc(Br)cc2)c1)N1CCC1 returned TRPC4 inh inactive, TRPC6 act inactive, TRPC4 act inactive, TRPC4 PAM inactive and TRPC6 inh inactive.
For O=C1COc2ccc(C(=O)COC(=O)c3cc(S(=O)(=O)N4CCOCC4)ccc3F)cc2N1 the results were TRPC4 inh inactive, TRPC6 act inactive, TRPC4 act inactive, TRPC4 PAM inactive and TRPC6 inh inactive.
Cc1csc2c(N3CCN(S(=O)(=O)c4ccc(Cl)cc4)CC3)ncnc12 was read as TRPC4 inh inactive, TRPC6 act inactive, TRPC4 act inactive, TRPC4 PAM 10 and TRPC6 inh inactive.
Screening Cc1ccc(N2CC(C(=O)NCCS(=O)(=O)N3CCN(c4ccccc4F)CC3)CC2=O)cc1 (stereo not drawn) returned TRPC4 inh inactive, TRPC6 act inactive, TRPC4 act inactive, TRPC4 PAM inactive and TRPC6 inh inactive.
For CCCn1nc(C(=O)Oc2ccc3c(C)cc(=O)oc3c2)c2ccccc2c1=O the results were TRPC4 inh inactive, TRPC6 act inactive, TRPC4 act inactive, TRPC4 PAM inactive and TRPC6 inh inactive.
CC1CCN(c2nc(Cl)nc(Nc3ccc([N+](=O)[O-])cc3)n2)CC1 was read as TRPC4 inh inactive, TRPC6 act inactive, TRPC4 act inactive, TRPC4 PAM 47 and TRPC6 inh inactive.
O=C(CCl)N1CCN2C(=O)c3ccccc3C12c1ccc(Cl)cc1 (stereo not drawn) was read as TRPC4 inh inactive, TRPC6 act inactive, TRPC4 act inactive, TRPC4 PAM inactive and TRPC6 inh inactive.
For Cc1cc(Br)ccc1OCCN1CCCC1 the results were TRPC4 inh inactive, TRPC6 act inactive, TRPC4 act inactive, TRPC4 PAM 15 and TRPC6 inh inactive.
Screening O=C(CCNC(=O)C1CCN(S(=O)(=O)c2ccc(F)cc2)CC1)Nc1ccccc1 returned TRPC4 inh inactive, TRPC6 act inactive, TRPC4 act inactive, TRPC4 PAM inactive and TRPC6 inh inactive.
Screening O=C(NCCCN1CCN(CCCNC(=O)c2ccc3c(c2)OCO3)CC1)c1ccc2c(c1)OCO2 returned TRPC4 inh inactive, TRPC6 act inactive, TRPC4 act 138, TRPC4 PAM inactive and TRPC6 inh inactive.
`COc1ccc(-c2nn(-c3ccccc3C)cc2CNCc2cccnc2)cc1F` gave TRPC4 inh inactive, TRPC6 act inactive, TRPC4 act 178, TRPC4 PAM inactive and TRPC6 inh inactive.
Screening CCCN1CCC(N(CCc2ccccc2)Cc2ccccc2)CC1 returned TRPC4 inh inactive, TRPC6 act inactive, TRPC4 act inactive, TRPC4 PAM inactive and TRPC6 inh inactive.
For Cc1ccc(OCc2cc(C(=O)N(C)CCc3ccccn3)no2)cn1 the results were TRPC4 inh inactive, TRPC6 act inactive, TRPC4 act 81, TRPC4 PAM inactive and TRPC6 inh inactive.
For Brc1ccc(CN2C3=NCCCN3c3ccccc32)cc1 the results were TRPC4 inh -7, TRPC6 act inactive, TRPC4 act inactive, TRPC4 PAM inactive and TRPC6 inh inactive.
For COCCNC(=O)/C(C#N)=C/c1ccc(N2CCOCC2)o1 the results were TRPC4 inh inactive, TRPC6 act inactive, TRPC4 act inactive, TRPC4 PAM inactive and TRPC6 inh inactive.
For N#Cc1ncc(-c2ccc3c(c2)OCCOCCOCCOCCOCCO3)nc1C#N the results were TRPC4 inh -6, TRPC6 act inactive, TRPC4 act inactive, TRPC4 PAM inactive and TRPC6 inh inactive.
For Cc1ccc2c(C)c(C(=O)N(Cc3cccs3)C3CCS(=O)(=O)C3)oc2c1 (stereo not drawn) the results were TRPC4 inh inactive, TRPC6 act inactive, TRPC4 act 61, TRPC4 PAM inactive and TRPC6 inh inactive.
O=C(C[N+]1(CC#Cc2ccccc2)CCCCC1)c1ccc(Cl)cc1 was read as TRPC4 inh -6, TRPC6 act inactive, TRPC4 act inactive, TRPC4 PAM inactive and TRPC6 inh inactive.

High-throughput results from PubChem BioAssay.
